Paper PMC12102734 (Protein Science : A Publication of the Protein Society, 2025)
mca = not defined here

Tests used:
Sm20S = type: biochemical, Schistosoma mansoni; conditions: purified Sm20S
Method in brief: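 Purified Sm20S at 10 nM was given 2-fold serial dilutions of each substrate and fluorescence was read at 24°C. Ex/em was 360/460 nm for amc and 320/400 nm for mca substrates. Ranges were 2–500 μM for the β1 pair and 6.25–500 μM for the β2 pair. Relative activity was normalized to the rate at 500 μM (β1 pair), 500 μM Boc-LRR-amc vs 31.25 μM mca-FnKRR-K(dnp) (β2), and 100 μM (β5 pair). Technical triplicates.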

Sm20S β2 subunit [1] = target: T1, Sm20S β2 subunit (Schistosoma mansoni, UniProt G4VSW3); experiment: Concentration-response assay, purified Sm20S, Boc-LRR-amc substrate; type: biochemical; conditions: for inhibition at 0.5 µM: 2 h, read-out: reduction of β2 activity (Boc-LRR-amc)
T1 sequence (G4VSW3 39-281): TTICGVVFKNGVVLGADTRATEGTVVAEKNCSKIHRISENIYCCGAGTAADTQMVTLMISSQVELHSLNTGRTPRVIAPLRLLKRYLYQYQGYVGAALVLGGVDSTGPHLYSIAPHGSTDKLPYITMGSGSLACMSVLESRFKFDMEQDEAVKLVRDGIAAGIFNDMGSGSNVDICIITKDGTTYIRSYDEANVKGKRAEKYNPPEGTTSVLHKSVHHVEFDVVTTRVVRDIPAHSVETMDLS
Method in brief: (§1)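 Sm20S purified from adult worm homogenate by 30%/60% ammonium sulfate precipitation, gel filtration and DEAE anion exchange. Test compound was 3-fold serially diluted in DMSO, then diluted 250-fold into 20 mM Tris-HCl pH 7.5, 0.02% SDS with 20 nM enzyme. After 15 min preincubation, an equal volume of 20 μM substrate was added: Z-LLE-amc (β1), Boc-LRR-amc (β2) or Suc-LLVY-amc (β5). Read at RT for 2 h every 2 min. Max velocity over eight reads, normalized to 0.1% DMSO control, four-parameter logistic fit.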

Sm20S β5 subunit = target: T2, Sm20S β5 subunit (Schistosoma mansoni, UniProt A0A5K4F079); experiment: Concentration-response assay, purified Sm20S, Suc-LLVY-amc substrate; type: biochemical; conditions: 500 nM inhibitor
T2 sequence (A0A5K4F079 63-264): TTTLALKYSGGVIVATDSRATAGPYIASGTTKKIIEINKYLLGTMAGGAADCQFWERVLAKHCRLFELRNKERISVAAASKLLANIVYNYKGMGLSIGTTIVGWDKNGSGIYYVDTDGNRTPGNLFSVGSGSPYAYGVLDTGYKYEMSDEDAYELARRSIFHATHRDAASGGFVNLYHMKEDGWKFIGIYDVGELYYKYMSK
Method in brief: as §1

[2] = test system: 20S proteasome β5 subunit (single-step enriched extracts); experiment: Proteasome inhibition in three Schistosoma species, β5 substrate Ac-FNKL-amc; type: biochemical, S. mansoni, S. haematobium, S. japonicum; conditions: for inhibition of β5 activity, three Schistosoma species: extracts pre-incubated 1 h with 500 nM inhibitor; for reduction of β5 activity, across three Schistosoma species: 250 nM inhibitor
Method in brief: (§2)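 Extracts of S. mansoni, S. haematobium and S. japonicum adults were enriched by 30%/60% ammonium sulfate precipitation. Extracts (S. haematobium 0.625 μg/μL; others 1.25 μg/μL) were preincubated 1 h with 500 nM test compound (one also at 250 nM) or 0.125% DMSO. An equal volume of substrate was then added: 20 μM β1 or β2 mca/K(dnp) substrate, or 40 μM β5 Ac-FNKL-amc. Read at 24°C, triplicate wells.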

Sm20S β1 subunit [3] = target: T3, Sm20S β1 subunit (Schistosoma mansoni, UniProt G4V926); experiment: Inhibition of purified Sm20S, caspase-3 substrate mca-VDQMDGW-K; type: biochemical; conditions: 100 nM inhibitor, 10 μM substrate
T3 sequence (G4V926 1-225): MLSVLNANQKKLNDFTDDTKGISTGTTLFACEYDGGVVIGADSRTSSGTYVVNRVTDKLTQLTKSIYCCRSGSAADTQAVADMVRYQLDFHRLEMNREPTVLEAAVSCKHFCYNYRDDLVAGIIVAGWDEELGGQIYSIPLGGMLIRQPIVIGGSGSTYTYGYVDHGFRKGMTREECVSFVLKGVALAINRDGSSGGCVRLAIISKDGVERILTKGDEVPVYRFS

[4] = test system: 20S proteasome β1 subunit (single-step enriched extracts); experiment: Proteasome inhibition in three Schistosoma species, β1 substrate mca-VDQMDGW-K; type: biochemical, S. mansoni, S. haematobium, S. japonicum
Method in brief: as §2

Sm20S β2 subunit [5] = target: T1, Sm20S β2 subunit; experiment: Inhibition of single-step enriched Sm20S, mca-FnKRR-K; type: biochemical
Method in brief: (§3)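 Single-step enriched Sm20S: S. mansoni extract precipitated with ammonium sulfate (30% then 60% saturation, 60 min each on ice), resuspended in 100 mM Tris-HCl pH 7.5, 100 μM E-64, and concentrated on a 100 kDa filter. Assay buffer contained pepstatin, E-64 and AEBSF. Extract was incubated with test compound 1 h at RT, and cleavage of internally quenched mca/K(dnp) substrates was read at 24°C (ex/em 320/400 nm). Technical triplicates, curve fitting.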

Sm20S β1 subunit [6] = target: T3, Sm20S β1 subunit; experiment: Concentration-response assay, purified Sm20S, Z-LLE-amc substrate; type: biochemical
Method in brief: as §1

[7] = test system: 20S proteasome β2 subunit (single-step enriched extracts); experiment: Proteasome inhibition in three Schistosoma species, β2 substrate mca-FnKRR-K; type: biochemical, S. mansoni, S. haematobium, S. japonicum; conditions: extracts pre-incubated 1 h with 500 nM inhibitor
Method in brief: as §2

Sm20S β1 subunit [8] = target: T3, Sm20S β1 subunit; experiment: Inhibition of single-step enriched Sm20S, mca-VDQMDGW-K; type: biochemical
Method in brief: as §3

Boc‐LRR‐amc
cleavage by Sm20S over substrate concentration range (Sm20S; 6.25-500 μM substrate, β2): steadily increased across the entire concentration range

mca‐VDQMDGW‐K(dnp)‐NH2 (mca-VDQMDGW-{K(dnp)-NH2}; reading uncertain; also: printed as mca‐VDQMDGW‐K(dnp)‐NH2)
cleavage efficiency relative to LLE-amc (Sm20S; between 16 and 250 μM substrate, β1): ~ 2 fold

CC(C)C[C@H](NC(=O)[C@H](Cc1ccccc1)NC(=O)c1cnccn1)B(O)O [BTZ, bortezomib]
inhibition of β2 activity with old substrate Boc-LRR-amc (Sm20S β2 subunit [1]; 10 μM inhibitor): completely inhibited
inhibition at 0.5 µM (Sm20S β2 subunit [1]): ~35%
inhibition of β5 activity (Suc-LLVY-amc) (Sm20S β5 subunit): strongly inhibited
inhibition of β5 activity, three Schistosoma species [2]: preferentially inhibited
inhibition of mca-VDQMD*GW-K(dnp) hydrolysis by Sm20S (Sm20S β1 subunit [3]): inhibited
inhibition of β1 activity, three Schistosoma species ([4]; extracts pre-incubated 1 h with 500 nM inhibitor): preferentially inhibited
inhibition of β2 activity with new substrate mca-FnKRR-K(dnp) (Sm20S β2 subunit [5]; 10 μM inhibitor): did not inhibit
reduction of β2 activity (Sm20S β2 subunit [5]; up to 5 μM inhibitor): No reduction
reduction of β1 activity (Z-LLE-amc) (Sm20S β1 subunit [6]; 500 nM inhibitor, purified Sm20S): strongly inhibited

CC(C)C[C@H](NC(=O)[C@H](CCc1ccccc1)NC(=O)CN1CCOCC1)C(=O)N[C@@H](Cc1ccccc1)C(=O)N[C@@H](CC(C)C)C(=O)[C@@]1(C)CO1 [CFZ, carfilzomib]
inhibition of β2 activity, three Schistosoma species [7]: inhibited β5 and β2 more than β1
inhibition at 0.5 µM (Sm20S β2 subunit [1]): ~40%
inhibition of β5 activity (Suc-LLVY-amc) (Sm20S β5 subunit): strongly inhibited
inhibition of β1 activity with new substrate mca-VDQMDGW-K(dnp) (Sm20S β1 subunit [8]; 10 μM inhibitor, single-step enriched Sm20S): only partially inhibitory
inhibition at 5 µM (Sm20S β1 subunit [8]; read-out: inhibition of β1 subunit): 15%
inhibition of β5 activity, three Schistosoma species [2]: inhibited β5 and β2 more than β1
inhibition of β1 activity with old substrate Z-LLE-amc (Sm20S β1 subunit [6]; 10 μM inhibitor): fully inhibited
inhibition at 0.5 µM (Sm20S β1 subunit [6]; 2 h, read-out: reduction of β1 activity (Z-LLE-amc)): ~40%

CCCCCC(=O)N[C@@H](Cc1c[nH]c2ccccc12)C(=O)N[C@@H](Cc1c[nH]c2ccccc12)C(=O)N[C@@H](Cc1ccccc1)C(=O)[C@@]1(C)CO1 [CP‐17]
reduction of β5 activity, across three Schistosoma species [2]: > 90%
reduction in β1 activity, across three Schistosoma species ([4]; 250 nM inhibitor): little inhibition

Ac‐FNKL‐amc
cleavage rate relative to Suc-LLVY-amc (Sm20S; both substrates at 25 μM, β5): ~ 4 fold
substrate concentration at which cleavage is maximal (Sm20S; β5 substrate): 25 µM

C[C@@]12OC(=O)[C@]1([C@@H](O)[C@@H]1C=CCCC1)NC(=O)[C@@H]2CCCl [MZB, marizomib]
reduction of β5 activity, across three Schistosoma species [2]: complete inactivation
